# Assay outcomes as filed in PubChem.
# This is a sample that favours compounds with a hit; in the whole collection about 1.9% have one here.
# SR-BI HDL uptake: blocks mouse SR-BI lipid uptake from DiI-HDL; 320,000 compounds, 0.96% hits; inhibition, % at 12.5 µM; AID 488896; ldlA[mSR-BI] CHO cells, DiI-HDL uptake fluorescence, 3 h;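 active = mean replicate inhibition of at least 70% and a set share of replicates each scoring 70 or more; inconclusive = meets just one of the two criteria; inactive = fails both criteria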;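 also: 0% = median of neutral control wells and 100% = median of positive control wells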
# SR-BI uptake up: enhances SR-BI lipid uptake from DiI-HDL; CHO ldlA[mSR-BI] cells, DiI-HDL uptake fluorescence, 3 h; 100 = double the neutral-control signal; activation, % at 12.5 µM; 320,000 compounds, 0.096% hits; AID 504775;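 active = mean replicate activation of at least 60% and every replicate at or above 60%; inconclusive = mean or all-replicate condition met, but not both; inactive = mean below 60% and not all replicates reaching 60%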;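 also: 0% = median plate neutral-control signal and 100% = twice that signal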
#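 material = CHO ldlA[mSR-BI] cells | medium = Ham's F12 with 0.5% BSA, HEPES 25 mM, pH 7.4 | reagent = fluorescent DiI-HDL, 10 µg/mL final | compound dosing = single-point compound dose | incubation = 3 h, 37 °C | measured by = bottom-read fluorescence, 550/595 nm | measure = HDL uptake via cellular fluorescence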
# UBC13 polyUb: blocks human UBC13 polyubiquitin chain formation; inhibition, % at 20 µM; 330,000 compounds, 0.47% hits; TR-FRET; P61088; AID 485273; in the data active = inhibition above about 45%, passing the limit was not always enough; inconclusive = no clear call, values can overlap the other calls
# Neddyl block: inhibitors of human cullin neddylation | P61081+Q13564 | TR-FRET cullin neddylation, biochemical | inhibition, % at 25 µM | 360,000 compounds, 0.58% hits | AID 651699; in the data active = inhibition above about 36%
# Target sequence (P61081 whole entry, looked up): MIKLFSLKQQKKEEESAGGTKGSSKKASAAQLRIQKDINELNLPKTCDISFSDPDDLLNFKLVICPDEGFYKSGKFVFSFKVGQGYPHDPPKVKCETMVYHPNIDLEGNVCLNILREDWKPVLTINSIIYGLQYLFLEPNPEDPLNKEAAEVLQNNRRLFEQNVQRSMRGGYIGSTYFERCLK
# Target sequence (Q13564 whole entry, looked up): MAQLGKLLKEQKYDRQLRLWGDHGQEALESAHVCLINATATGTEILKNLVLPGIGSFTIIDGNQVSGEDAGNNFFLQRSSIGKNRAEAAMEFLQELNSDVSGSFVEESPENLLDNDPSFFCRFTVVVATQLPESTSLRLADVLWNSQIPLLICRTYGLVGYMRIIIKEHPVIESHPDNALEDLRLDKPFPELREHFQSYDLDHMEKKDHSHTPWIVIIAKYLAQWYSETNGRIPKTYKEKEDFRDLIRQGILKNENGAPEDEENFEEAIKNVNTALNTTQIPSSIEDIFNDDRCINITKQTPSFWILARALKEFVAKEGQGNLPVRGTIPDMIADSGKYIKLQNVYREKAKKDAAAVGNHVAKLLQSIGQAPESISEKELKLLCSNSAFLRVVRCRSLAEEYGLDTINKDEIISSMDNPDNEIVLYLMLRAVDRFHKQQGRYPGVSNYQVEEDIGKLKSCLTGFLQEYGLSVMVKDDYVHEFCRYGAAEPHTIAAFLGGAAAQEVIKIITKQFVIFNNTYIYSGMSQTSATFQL
# Casp3 counter: counter-screen for UBC13 inhibitors: human caspase-3 inhibition | shares compounds with UBC13 polyUb | Recombinant caspase-3, Caspase-Glo 3/7 luminescence, 60 min | inhibition, % at 20 µM | 1,400 compounds, 4% hits;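 active = mean inhibition across replicates above about 26%, limit read from the data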;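 also: plate controls were DMSO with caspase-3 for no effect and DMSO wells lacking enzyme for full effect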
# UBC13 conf: human UBC13 polyubiquitin inhibition, confirmed; shares compounds with UBC13 polyUb; UBC13 polyubiquitination, TR-FRET, biochemical; inhibition, % at 10 µM; 1,400 compounds, 68% hits; in the data active = inhibition above about 45%; inconclusive = no clear call, values can overlap the other calls
# * = called active by the depositor; ? = inconclusive; / = no result given.
SMILES,SR-BI HDL uptake,SR-BI uptake up,UBC13 polyUb,Neddyl block,Casp3 counter,UBC13 conf
CCCN(CCC)CCNC(=O)c1cc2c(=O)n(CC)c3ccccc3c2s1,21,-21,73*,/,-3,74*
C[C@@H](N)C(=O)NC[C@H]1O[C@@H](n2cnc3c(N)ncnc32)[C@H](O)[C@@H]1O,-2,2,/,-2,/,/
COc1cccc(NC(=O)CN(C)C(=O)c2cccnc2Nc2cccc(C(F)(F)F)c2)c1,13,-13,47*,3,-1,34
O=C(Nc1ccccc1)c1cc(C2COCCN2C(=O)c2cccs2)on1 (stereo not given),/,/,/,-5,/,/
COc1ccc(C(=O)Nn2c(SCC(=O)c3ccc(Cl)cc3)nc3ccccc3c2=O)cc1,8,-8,50*,-49,0,56*
COc1cc(C(CCN2CCOCC2)c2c(OC)cc(OC)c3c(-c4ccccc4)cc(=O)oc23)cc(OC)c1OC (stereo not given),-14,14,/,10,/,/
COc1ccc(Cc2c(C3CCCCC3)nc3ccc(Cl)cn23)c(C)c1,/,/,/,10,/,/
CCN(c1ccccc1)S(=O)(=O)c1ccc(Cl)c(C(=O)NCCc2ccc(OC)cc2)c1,1,-1,-17,-1,/,/
Cc1cc(=O)n2c(nc3ccccc32)s1,/,/,/,1,/,/
COc1cccc(-c2nnc3n2N=C(c2cc(OC)ccc2OC)CS3)c1,-22,22,56*,14,-3,48*
C[C@H]1CN([C@@H](C)CO)C(=O)CCCn2nncc2CO[C@@H]1CN(C)S(=O)(=O)c1ccc(Oc2ccccc2)nc1,/,/,/,-1,/,/
O=C1NC(Cc2ccc(O)cc2)c2nc3cc(F)ccc3c(=O)n2-c2cc3ccccc3cc21 (stereo not given),/,/,/,-10,/,/
CCOc1ccc2nc(NC3=NC(C)(C)C=C(C)N3)nc(C)c2c1,55,-55,57*,18,2,64*
Cc1nn(-c2ccccc2)c2nc(-c3ccccc3)cc(C(=O)N3CCOCC3)c12,28,-28,45,/,/,/
CCCC[C@@H](CNC)NC[C@H](NCCCCC1CCCCC1)C(C)C,-22,22,66*,-8,-3,45*
CN1C(=O)CN(CCN2CC(=O)N(C)C(=O)C2)CC1=O,/,/,/,-9,/,/
COc1ccc(Cn2c(SCC(=O)NCc3ccco3)nc3ccsc3c2=O)cc1,4,-4,66*,-11,-4,74*
NC(=O)C1CC(=O)N(CCc2ccc(F)cc2)C1 (stereo not given),-19,19,-4,-4,/,/
Cc1cc(SCC(=O)NC(=O)c2cccn2C)nc2ccccc12,-2,2,56*,-120,-2,68*
CC1(C(=O)NCc2ccccc2)CN(S(C)(=O)=O)CC(=O)N1CCc1ccccc1F (stereo not given),/,/,/,11,/,/
CC(C)Cn1cc(C(=O)NC2CCN(Cc3ccccc3)CC2)c2c3ccccc3n(C)c2c1=O,/,/,68*,/,-2,45
CC(C)n1nnnc1SCC(=O)N1N=C(c2cccs2)CC1c1cccs1 (stereo not given),1,-1,0,35,/,/
O=C1NC2(CCCCCC2)N=C1c1ccc(Br)cc1,/,/,49*,-9,-3,?
O=C(O)CCC(C(=O)O)N1C(=O)C2C3CCC(C3)C2C1=O (stereo not given),/,/,/,12,/,/
Cc1cc(-c2nnc(SCC(=O)Nc3nc(-c4ccc(Cl)cc4)cs3)o2)no1,20,-20,49*,-7,1,-11
SMILES,SR-BI HDL uptake,SR-BI uptake up,UBC13 polyUb,Neddyl block,Casp3 counter,UBC13 conf
CCCCn1nnnc1C(c1cc2ccccc2o1)N1CCN(CC(=O)N2CCCC2)CC1 (stereo not given),/,/,/,-5,/,/
CC(C)(C)c1ccc2c(c1)C(=O)c1ccccc1C2=O,4,-4,54*,-77,96*,19
COc1ccc(C(CCN2CCCC2)c2c(OC)cc(OC)c3c(-c4ccccc4)cc(=O)oc23)cc1 (stereo not given),-2,2,67*,38,-4,37
CN[C@H]1CC[C@@H](c2ccc(Cl)c(Cl)c2)c2ccccc21,-16,16,/,-9,-3,/
Cc1ccc2c(c1)N(C(=O)CCC(=O)NCCCN1CCC(Cc3ccccc3)CC1)CCO2,-30,30,62*,0,-5,56*
c1ccc2c(-c3ccc(OCCN4CCCCC4)cc3)c(-c3ccsc3)sc2c1,43,-43,58*,-72,-3,56*
Cc1ccc(Cc2c(C)nc3nc(SCC(=O)NCCCN4CCCCCC4)nn3c2C)cc1,/,/,103*,/,8,101*
C#CCOCCOCCOCCNc1nc(N2CCOCC2)nc(N2CCN(C(=O)CCCCCCCCCCNC(=O)[C@@H]([C@H](C)CC)n3cc(CCCCCN)nn3)CC2)n1,55,-55,70*,0,2,64*
CCOc1ccc(C(=O)Nc2nnc(C)s2)cc1OCC,61,-61,1,13,/,/
NC(=O)c1ccc(Cn2c(C(=O)c3cc(Cl)c(N)c(Cl)c3)c3ccccc3[n+]2[O-])cc1,4,-4,98*,-68,0,95*
CC(C)(C)[C@H]1COC(=O)[C@H](NC(=O)OCC2c3ccccc3-c3ccccc32)C/C=C\C[C@@H](CC(=O)N[C@H](CO)Cc2ccccc2)C(=O)N1,27,-27,-14,6,/,/
CC1CCC(C(C)C)C(OC(=O)Cn2c(-c3ccc(Br)cc3)[n+](C)c3ccccc32)C1 (stereo not given),4,-4,55*,-5,1,78*
O=C(CCCCCN1C(=O)c2ccccc2C1=O)NCCc1nc2ccccc2[nH]1,35,-35,56*,-15,0,53*
COc1cc(C2C(C#N)=C(N)Oc3n[nH]c(-c4cccs4)c32)cc(OC)c1O (stereo not given),-1,1,84*,-27,0,88*
CCCCCc1cc(=O)oc2c(C(CCN(CC)CC)c3cc(OC)c(OC)c(OC)c3)c(OC)cc(OC)c12 (stereo not given),-19,19,85*,9,-2,73*
COc1cc(OC)c(NC(=O)CN(C)S(=O)(=O)c2ccc(-c3ccc(=O)[nH]n3)s2)cc1Cl,41,-41,-23,-21,/,/
O=C(CN1C(=O)/C(=C/c2ccccc2)SC1=S)N1CCN(CCc2ccccn2)CC1,23,-23,-11,-41,/,/
COc1ccc(C(=O)Nn2c(SCC(=O)NCc3ccco3)nc3ccccc3c2=O)cc1,5,-5,71*,1,25,74*
CC(C)C[C@H]1CN([C@@H](Cc2ccc(O)cc2)CN2CCC[C@H]2CN2C(=O)C(=O)NC[C@@H]2Cc2ccc(O)cc2)C(=O)C(=O)N1CCc1ccccc1,/,/,/,-6,/,/
COc1ccccc1NS(=O)(=O)c1cccc(C(=O)NNC(=O)c2ccc(Cl)nc2)c1,-2,2,45*,4,2,25
COc1cccc(OC(=O)c2ccccc2)c1OC(=O)c1ccccc1,/,/,/,14,/,/
